# Assay results taken from ChEMBL document CHEMBL1155365, “2-Amino-9-aryl-3-cyano-4-methyl-7-oxo-6,7,8,9-tetrahydropyrido[2',3':4,5]thieno[2,3-b]pyridine derivatives as selective progesterone receptor agonists” (Bioorg Med Chem Lett, 2009).
# Biological target: Cytochrome P450 2D6 (Homo sapiens, UniProt P10635)
# Assay: Inhibition of CYP2D6
# Format: ADME
# Details: not given; call rule not given here
# Chain of Cytochrome P450 2D6 (P10635 whole entry): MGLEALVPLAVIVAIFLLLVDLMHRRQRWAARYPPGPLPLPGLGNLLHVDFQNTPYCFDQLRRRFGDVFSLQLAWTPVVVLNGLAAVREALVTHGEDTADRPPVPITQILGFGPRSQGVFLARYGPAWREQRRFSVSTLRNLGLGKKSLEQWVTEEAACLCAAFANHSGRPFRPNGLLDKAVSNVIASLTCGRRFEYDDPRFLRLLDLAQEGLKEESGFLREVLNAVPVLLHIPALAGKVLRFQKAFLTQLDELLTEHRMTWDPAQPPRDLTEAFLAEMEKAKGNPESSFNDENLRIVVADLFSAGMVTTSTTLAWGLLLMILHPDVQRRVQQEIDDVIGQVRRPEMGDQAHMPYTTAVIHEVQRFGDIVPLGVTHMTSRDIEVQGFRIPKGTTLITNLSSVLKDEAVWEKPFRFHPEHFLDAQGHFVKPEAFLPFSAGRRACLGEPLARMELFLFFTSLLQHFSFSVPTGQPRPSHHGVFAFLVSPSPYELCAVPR
row,Structure (SMILES),IC50 [nM]
1,Cc1c(C#N)c(N)nc2c3c(sc12)NC(=O)CC3c1ccccc1Cl (stereo not drawn),> 10000

# Biological target: T1, Androgen receptor (Homo sapiens, UniProt P10275)
# T1 sequence (P10275 whole entry): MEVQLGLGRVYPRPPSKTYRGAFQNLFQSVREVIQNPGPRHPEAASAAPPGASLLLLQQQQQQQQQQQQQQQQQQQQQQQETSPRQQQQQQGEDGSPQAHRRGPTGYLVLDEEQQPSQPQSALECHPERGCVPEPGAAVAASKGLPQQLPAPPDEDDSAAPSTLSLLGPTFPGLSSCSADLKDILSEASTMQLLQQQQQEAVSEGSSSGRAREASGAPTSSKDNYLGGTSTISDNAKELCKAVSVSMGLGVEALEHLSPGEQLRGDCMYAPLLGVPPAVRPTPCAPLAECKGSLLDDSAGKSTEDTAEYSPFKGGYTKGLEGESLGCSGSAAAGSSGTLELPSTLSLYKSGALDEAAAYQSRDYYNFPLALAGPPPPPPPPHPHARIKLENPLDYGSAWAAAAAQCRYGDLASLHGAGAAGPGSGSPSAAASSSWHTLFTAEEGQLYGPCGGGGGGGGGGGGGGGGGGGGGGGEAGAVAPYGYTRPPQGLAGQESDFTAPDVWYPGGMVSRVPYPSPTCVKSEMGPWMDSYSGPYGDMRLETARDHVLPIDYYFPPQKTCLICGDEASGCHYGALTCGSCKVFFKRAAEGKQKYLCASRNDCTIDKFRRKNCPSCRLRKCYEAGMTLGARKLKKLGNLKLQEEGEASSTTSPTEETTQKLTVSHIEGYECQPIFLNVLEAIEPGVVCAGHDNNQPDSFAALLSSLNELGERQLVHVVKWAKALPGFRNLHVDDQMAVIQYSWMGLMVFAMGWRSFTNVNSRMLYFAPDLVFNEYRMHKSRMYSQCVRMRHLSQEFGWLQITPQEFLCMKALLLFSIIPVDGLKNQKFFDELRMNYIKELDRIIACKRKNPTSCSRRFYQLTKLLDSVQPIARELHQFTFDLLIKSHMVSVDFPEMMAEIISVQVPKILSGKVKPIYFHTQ
# Assay: Binding affinity to androgen receptor
# Details: not given
row,Structure (SMILES),pIC50
1,Cc1c(C#N)c(N)nc2c3c(sc12)NC(=O)CC3c1c(F)cccc1Cl (stereo not drawn),> 5
2,Cc1c(C#N)c(O)nc2c3c(sc12)NC(=O)CC3c1ccccc1Cl (stereo not drawn),> 5
3,Cc1c(C#N)c(N)nc2c3c(sc12)NC(=O)CC3c1cc(Cl)ccc1Cl (stereo not drawn),> 5
4,Cc1c(C#N)c(N)nc2c3c(sc12)NC(=O)CC3c1ccccc1Cl (stereo not drawn),< 5

# Next, values leading:
row,pIC50,Structure (SMILES)
1,> 5,Cc1c(C#N)c(N)nc2c3c(sc12)NC(=O)C[C@@H]3c1ccccc1Cl
2,> 5,Cc1c(C#N)c(N)nc2c3c(sc12)NC(=O)CC3c1cccc(Cl)c1Cl (stereo not drawn)
3,> 5,Cc1c(C#N)c(N)nc2c3c(sc12)NC(=O)CC3c1ccc(Cl)cc1Cl (stereo not drawn)

# Test system: not listed separately
# Assay: Oral bioavailability in mouse at 1 mg/kg
# Format: ADME, organism-based
# Details: in vivo
# Summary of the method: (§1)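 In vivo mouse pharmacokinetics with dosing at 0.5 mg/kg intravenously and 1.0 mg/kg orally. Blood clearance, half-life, steady-state volume of distribution and oral bioavailability were derived from these studies.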
row,Structure (SMILES),bioavailability [%]
1,Cc1c(C#N)c(N)nc2c3c(sc12)NC(=O)CC3c1ccccc1Cl (stereo not drawn),36

# Test system: Liver microsomes
# Assay: Intrinsic clearance in human liver microsomes
# Format: ADME, Microsome
# Details: not given
# Summary of the method: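 Metabolic stability in human liver microsomes; intrinsic clearance expressed as mL/min[…].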
row,Structure (SMILES),CL [µL/min/mg]
1,Cc1c(C#N)c(N)nc2c3c(sc12)NC(=O)CC3c1ccccc1Cl (stereo not drawn),19

# Biological target: Cytochrome P450 3A4 (Homo sapiens, UniProt P08684)
# Assay: Inhibition of CYP3A4
# Format: ADME
# Details: not given
# Chain of Cytochrome P450 3A4 (P08684 whole entry): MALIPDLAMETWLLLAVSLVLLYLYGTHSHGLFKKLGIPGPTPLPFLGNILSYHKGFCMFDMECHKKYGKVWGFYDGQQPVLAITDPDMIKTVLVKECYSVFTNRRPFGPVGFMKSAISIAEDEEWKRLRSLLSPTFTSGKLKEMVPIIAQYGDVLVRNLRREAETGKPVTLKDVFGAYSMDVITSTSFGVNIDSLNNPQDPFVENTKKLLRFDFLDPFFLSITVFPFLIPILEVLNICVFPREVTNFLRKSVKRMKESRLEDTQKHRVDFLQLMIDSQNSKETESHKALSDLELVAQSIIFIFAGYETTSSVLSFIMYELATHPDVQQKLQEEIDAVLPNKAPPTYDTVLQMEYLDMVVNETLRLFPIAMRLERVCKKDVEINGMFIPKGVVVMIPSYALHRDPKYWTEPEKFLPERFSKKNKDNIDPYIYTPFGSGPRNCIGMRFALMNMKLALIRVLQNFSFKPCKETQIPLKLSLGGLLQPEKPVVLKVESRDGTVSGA
row,Structure (SMILES),IC50 [nM]
1,Cc1c(C#N)c(N)nc2c3c(sc12)NC(=O)CC3c1ccccc1Cl (stereo not drawn),> 10000

# Test system: not listed separately
# Assay: Half life in mouse at 0.5 mg/kg, iv and 1 mg/kg, po
# Format: ADME, organism-based
# Details: in vivo
# Summary of the method: as §1
row,Structure (SMILES),half-life [h]
1,Cc1c(C#N)c(N)nc2c3c(sc12)NC(=O)CC3c1ccccc1Cl (stereo not drawn),1.1

# Biological target: T2, Progesterone receptor (Homo sapiens, UniProt P06401)
# T2 sequence (P06401 whole entry): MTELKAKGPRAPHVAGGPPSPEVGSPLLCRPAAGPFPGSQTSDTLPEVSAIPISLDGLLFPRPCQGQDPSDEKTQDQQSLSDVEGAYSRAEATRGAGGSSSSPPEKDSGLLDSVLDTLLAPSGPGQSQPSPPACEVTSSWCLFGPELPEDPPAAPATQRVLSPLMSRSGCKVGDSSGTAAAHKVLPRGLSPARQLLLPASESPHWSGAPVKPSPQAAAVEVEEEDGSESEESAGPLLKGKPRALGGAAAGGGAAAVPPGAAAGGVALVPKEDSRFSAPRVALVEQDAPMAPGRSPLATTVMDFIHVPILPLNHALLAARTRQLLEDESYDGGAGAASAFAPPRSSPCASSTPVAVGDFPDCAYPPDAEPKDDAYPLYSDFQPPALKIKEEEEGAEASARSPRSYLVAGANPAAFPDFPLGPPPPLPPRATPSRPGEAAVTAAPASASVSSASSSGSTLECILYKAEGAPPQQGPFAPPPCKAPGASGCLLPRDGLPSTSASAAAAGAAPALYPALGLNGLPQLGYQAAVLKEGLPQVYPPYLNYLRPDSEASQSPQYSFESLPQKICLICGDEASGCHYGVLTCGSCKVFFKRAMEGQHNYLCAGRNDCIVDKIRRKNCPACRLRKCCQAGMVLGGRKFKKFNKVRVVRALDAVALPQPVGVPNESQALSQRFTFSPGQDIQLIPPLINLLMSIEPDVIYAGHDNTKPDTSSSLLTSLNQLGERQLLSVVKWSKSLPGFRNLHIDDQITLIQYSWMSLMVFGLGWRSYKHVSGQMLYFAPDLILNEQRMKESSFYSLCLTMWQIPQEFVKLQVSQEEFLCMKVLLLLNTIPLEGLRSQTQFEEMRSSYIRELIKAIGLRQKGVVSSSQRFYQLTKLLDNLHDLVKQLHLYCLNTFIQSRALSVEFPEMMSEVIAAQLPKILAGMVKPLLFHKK
# Assay: Agonist activity at progesterone receptor B expressed in CV-1 cells by MMTV luciferase reporter gene assay
# Format: functional, cell-based
# Details: not given
row,Structure (SMILES),EC50 [nM]
1,Cc1c(C#N)c(N)nc2c3c(sc12)NC(=O)CC3c1c(F)cccc1Cl (stereo not drawn),3980
2,Cc1c(C#N)c(O)nc2c3c(sc12)NC(=O)CC3c1ccccc1Cl (stereo not drawn),> 10000
3,Cc1c(C#N)c(N)nc2c3c(sc12)NC(=O)CC3c1cc(Cl)ccc1Cl (stereo not drawn),> 10000
4,Cc1c(C#N)c(N)nc2c3c(sc12)NC(=O)CC3c1ccccc1Cl (stereo not drawn),631

# More lines, now with the values ahead:
row,EC50 [nM],Structure (SMILES)
1,200,Cc1c(C#N)c(N)nc2c3c(sc12)NC(=O)C[C@@H]3c1ccccc1Cl
2,> 10000,Cc1c(C#N)c(N)nc2c3c(sc12)NC(=O)CC3c1cccc(Cl)c1Cl (stereo not drawn)
3,> 10000,Cc1c(C#N)c(N)nc2c3c(sc12)NC(=O)CC3c1ccc(Cl)cc1Cl (stereo not drawn)

# Biological target: T3, Progesterone receptor (Homo sapiens) (UniProt P06401)
# T3 sequence (whole entry): T2 sequence (P06401 whole entry)
# Assay: Agonist activity at progesterone receptor in human T47D cell after 24 hrs by alkaline phosphatase assay relative to progesterone
# Details: not given
row,Structure (SMILES),Activity [%]
1,Cc1c(C#N)c(N)nc2c3c(sc12)NC(=O)C[C@@H]3c1ccccc1Cl,83
2,Cc1c(C#N)c(N)nc2c3c(sc12)NC(=O)CC3c1c(F)cccc1Cl (stereo not drawn),13
3,Cc1c(C#N)c(N)nc2c3c(sc12)NC(=O)CC3c1ccccc1Cl (stereo not drawn),80

# Biological target: T4, Cytochrome P450 1A2 (Homo sapiens, UniProt P05177)
# T4 sequence (P05177 whole entry): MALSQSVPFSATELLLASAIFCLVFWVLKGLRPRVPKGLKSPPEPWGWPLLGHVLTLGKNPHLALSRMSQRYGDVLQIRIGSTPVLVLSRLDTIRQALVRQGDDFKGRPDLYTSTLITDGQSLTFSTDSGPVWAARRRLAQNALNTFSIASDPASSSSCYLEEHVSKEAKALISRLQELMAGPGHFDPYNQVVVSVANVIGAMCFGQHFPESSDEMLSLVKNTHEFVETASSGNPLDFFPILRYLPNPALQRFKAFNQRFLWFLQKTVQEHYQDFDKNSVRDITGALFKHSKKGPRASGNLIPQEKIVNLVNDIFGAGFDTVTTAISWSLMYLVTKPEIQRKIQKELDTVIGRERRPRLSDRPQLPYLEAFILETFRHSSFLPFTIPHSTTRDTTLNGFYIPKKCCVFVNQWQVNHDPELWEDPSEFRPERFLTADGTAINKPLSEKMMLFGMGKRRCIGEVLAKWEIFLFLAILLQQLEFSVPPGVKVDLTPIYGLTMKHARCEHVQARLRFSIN
# Assay: Inhibition of CYP1A2
# Format: ADME
# Details: not given
row,Structure (SMILES),IC50 [nM]
1,Cc1c(C#N)c(N)nc2c3c(sc12)NC(=O)CC3c1ccccc1Cl (stereo not drawn),> 10000

# Biological target: Cytochrome P450 2C9 (Homo sapiens, UniProt P11712)
# Assay: Inhibition of CYP2C9
# Format: ADME
# Details: not given
# Chain of Cytochrome P450 2C9 (P11712 whole entry): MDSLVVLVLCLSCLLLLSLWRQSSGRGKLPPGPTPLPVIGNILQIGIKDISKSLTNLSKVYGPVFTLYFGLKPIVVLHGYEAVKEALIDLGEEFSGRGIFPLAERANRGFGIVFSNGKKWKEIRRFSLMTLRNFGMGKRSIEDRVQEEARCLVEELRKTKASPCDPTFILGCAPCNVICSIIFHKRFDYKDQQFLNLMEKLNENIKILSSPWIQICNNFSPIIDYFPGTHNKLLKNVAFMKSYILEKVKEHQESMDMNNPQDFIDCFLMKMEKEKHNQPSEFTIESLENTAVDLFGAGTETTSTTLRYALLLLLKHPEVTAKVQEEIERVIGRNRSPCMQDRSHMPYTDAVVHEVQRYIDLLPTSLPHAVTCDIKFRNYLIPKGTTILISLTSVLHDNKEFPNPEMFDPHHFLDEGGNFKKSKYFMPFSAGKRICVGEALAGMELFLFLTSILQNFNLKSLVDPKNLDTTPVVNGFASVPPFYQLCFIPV
row,Structure (SMILES),IC50 [nM]
1,Cc1c(C#N)c(N)nc2c3c(sc12)NC(=O)CC3c1ccccc1Cl (stereo not drawn),1260

# Biological target: Cytochrome P450 2C19 (Homo sapiens, UniProt P33261)
# Assay: Inhibition of CYP2C19
# Format: ADME
# Details: not given
# Chain of Cytochrome P450 2C19 (P33261 whole entry): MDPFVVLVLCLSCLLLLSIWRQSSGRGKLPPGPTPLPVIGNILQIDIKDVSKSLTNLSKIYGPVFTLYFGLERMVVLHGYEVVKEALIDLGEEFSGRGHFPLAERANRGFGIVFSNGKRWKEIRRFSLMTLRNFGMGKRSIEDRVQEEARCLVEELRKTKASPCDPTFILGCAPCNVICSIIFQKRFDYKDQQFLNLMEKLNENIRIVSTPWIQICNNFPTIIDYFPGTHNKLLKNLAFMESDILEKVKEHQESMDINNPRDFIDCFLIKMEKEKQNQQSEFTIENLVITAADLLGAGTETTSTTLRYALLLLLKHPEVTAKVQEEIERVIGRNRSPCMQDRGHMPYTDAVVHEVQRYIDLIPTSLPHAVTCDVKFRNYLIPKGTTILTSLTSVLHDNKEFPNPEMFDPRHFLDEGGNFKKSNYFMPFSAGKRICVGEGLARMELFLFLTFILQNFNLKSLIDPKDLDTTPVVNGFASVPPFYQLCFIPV
row,Structure (SMILES),IC50 [nM]
1,Cc1c(C#N)c(N)nc2c3c(sc12)NC(=O)CC3c1ccccc1Cl (stereo not drawn),> 10000

# Biological target: T2, Progesterone receptor
# Assay: Displacement of fluormone PL RED from progesterone receptor after 2 hrs
# Details: not given
# Summary of the method: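 Fluorescence polarization competition: 40 nM PR ligand-binding domain, 2 nM Fluormone PL Red, 1 mM DTT in PR Red buffer with 2 mM CHAPS, added to compound; brief spin, light-protected, ~2 h at room temperature; read at 530 nm excitation/580 nm emission. Values are means of ≥2 determinations.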
row,Structure (SMILES),IC50 [nM]
1,Cc1c(C#N)c(N)nc2c3c(sc12)NC(=O)CC3c1c(F)cccc1Cl (stereo not drawn),1260
2,Cc1c(C#N)c(O)nc2c3c(sc12)NC(=O)CC3c1ccccc1Cl (stereo not drawn),> 10000
3,Cc1c(C#N)c(N)nc2c3c(sc12)NC(=O)CC3c1cc(Cl)ccc1Cl (stereo not drawn),1000
4,Cc1c(C#N)c(N)nc2c3c(sc12)NC(=O)CC3c1ccccc1Cl (stereo not drawn),200

# Further lines, results first:
row,IC50 [nM],Structure (SMILES)
1,158,Cc1c(C#N)c(N)nc2c3c(sc12)NC(=O)C[C@@H]3c1ccccc1Cl
2,794,Cc1c(C#N)c(N)nc2c3c(sc12)NC(=O)CC3c1cccc(Cl)c1Cl (stereo not drawn)
3,794,Cc1c(C#N)c(N)nc2c3c(sc12)NC(=O)CC3c1ccc(Cl)cc1Cl (stereo not drawn)

# Test system: not listed separately
# Assay: Volume of distribution at steady state in mouse at 0.5 mg/kg, iv and 1 mg/kg, po
# Format: ADME, organism-based
# Details: in vivo, read-out: Vdss
# Summary of the method: as §1
row,Structure (SMILES),Vd [L/kg]
1,Cc1c(C#N)c(N)nc2c3c(sc12)NC(=O)CC3c1ccccc1Cl (stereo not drawn),2.5

# Biological target: Voltage-gated inwardly rectifying potassium channel KCNH2 (Homo sapiens, UniProt Q12809)
# Assay: Binding affinity to human ERG channel
# Details: not given
# Chain of Voltage-gated inwardly rectifying potassium channel KCNH2 (Q12809 whole entry): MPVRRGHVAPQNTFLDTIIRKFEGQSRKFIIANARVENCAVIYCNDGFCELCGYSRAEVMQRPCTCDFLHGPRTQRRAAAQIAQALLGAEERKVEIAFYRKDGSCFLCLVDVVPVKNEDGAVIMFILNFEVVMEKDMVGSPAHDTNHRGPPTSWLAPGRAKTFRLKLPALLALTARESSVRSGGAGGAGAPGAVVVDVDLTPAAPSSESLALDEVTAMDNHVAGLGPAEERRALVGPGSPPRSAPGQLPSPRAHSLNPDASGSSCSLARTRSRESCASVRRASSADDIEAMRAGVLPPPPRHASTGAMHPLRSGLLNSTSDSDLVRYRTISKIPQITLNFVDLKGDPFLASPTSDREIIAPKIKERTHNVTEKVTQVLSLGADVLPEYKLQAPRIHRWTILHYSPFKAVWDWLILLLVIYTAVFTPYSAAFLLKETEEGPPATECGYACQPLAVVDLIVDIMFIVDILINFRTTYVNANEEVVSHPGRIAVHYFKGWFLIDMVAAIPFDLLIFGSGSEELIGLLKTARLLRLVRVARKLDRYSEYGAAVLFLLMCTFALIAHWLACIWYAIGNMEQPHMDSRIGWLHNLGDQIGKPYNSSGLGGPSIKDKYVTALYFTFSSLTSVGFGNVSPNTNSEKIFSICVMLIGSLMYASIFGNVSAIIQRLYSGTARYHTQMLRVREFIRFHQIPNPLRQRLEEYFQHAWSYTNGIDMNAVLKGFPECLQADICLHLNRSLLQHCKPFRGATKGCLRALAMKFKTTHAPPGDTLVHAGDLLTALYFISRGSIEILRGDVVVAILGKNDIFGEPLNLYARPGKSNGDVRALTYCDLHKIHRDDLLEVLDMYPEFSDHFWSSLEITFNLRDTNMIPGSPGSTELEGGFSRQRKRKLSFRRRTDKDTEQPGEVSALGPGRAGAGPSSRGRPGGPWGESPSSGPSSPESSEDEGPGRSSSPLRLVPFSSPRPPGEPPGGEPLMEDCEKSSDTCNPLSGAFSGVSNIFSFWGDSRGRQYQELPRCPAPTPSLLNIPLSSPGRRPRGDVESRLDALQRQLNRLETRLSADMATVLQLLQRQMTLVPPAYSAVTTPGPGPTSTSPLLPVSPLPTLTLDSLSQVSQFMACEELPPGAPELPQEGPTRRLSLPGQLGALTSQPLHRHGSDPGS
row,Structure (SMILES),Activity
1,Cc1c(C#N)c(N)nc2c3c(sc12)NC(=O)CC3c1ccccc1Cl (stereo not drawn),Not Active

# Test system: Mus musculus
# Assay: Blood clearance in mouse at 0.5 mg/kg, iv and 1 mg/kg, po
# Format: ADME, organism-based
# Details: in vivo
# Summary of the method: as §1
row,Structure (SMILES),clearance [mL/min/kg]
1,Cc1c(C#N)c(N)nc2c3c(sc12)NC(=O)CC3c1ccccc1Cl (stereo not drawn),24

# Biological target: T2, Progesterone receptor
# Assay: Agonist activity at progesterone receptor in human T47D cell after 24 hrs by alkaline phosphatase assay
# Format: functional, cell-based
# Details: not given
# Summary of the method: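 T47D cells seeded and left to attach overnight, then treated with compound and incubated overnight. Next day pNPP-SPAP substrate added, 2 h in the dark, absorbance read at 405 nm. Potency as pEC50, efficacy as % of P4 response; means of ≥2 determinations.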
row,Structure (SMILES),pEC50
1,Cc1c(C#N)c(N)nc2c3c(sc12)NC(=O)C[C@@H]3c1ccccc1Cl,7.4
2,Cc1c(C#N)c(N)nc2c3c(sc12)NC(=O)CC3c1c(F)cccc1Cl (stereo not drawn),6.1
3,Cc1c(C#N)c(N)nc2c3c(sc12)NC(=O)CC3c1ccccc1Cl (stereo not drawn),7.1
